MrgX1 allo act: human MrgX1 positive allosteric modulation, primary screen | MrgX1-HEK293, Fluo-4 calcium flux, FDSS; stronger effect = higher value | 310,000 compounds, 0.63% hits | B-score at 10 µM | Q96LB2;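 active = plate-corrected calcium response at least 3 library SD above typical, normal starting fluorescence, not activating the receptor alone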;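 note: compound read alongside a low EC10 to EC30 dose of BAM8-22 agonist; peak minus trough fluorescence over baseline measured at the second addition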
Target sequence (Q96LB2 whole entry, looked up): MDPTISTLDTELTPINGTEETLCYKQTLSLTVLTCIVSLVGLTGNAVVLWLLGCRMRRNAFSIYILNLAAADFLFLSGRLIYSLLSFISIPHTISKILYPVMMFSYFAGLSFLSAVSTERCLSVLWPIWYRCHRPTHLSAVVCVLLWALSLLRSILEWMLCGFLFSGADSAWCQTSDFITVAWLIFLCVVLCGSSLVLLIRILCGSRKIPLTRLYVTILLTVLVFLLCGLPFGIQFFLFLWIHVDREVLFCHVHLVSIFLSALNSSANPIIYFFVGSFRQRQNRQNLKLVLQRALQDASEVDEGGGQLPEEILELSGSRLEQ
RGS4 act: RGS4 potentiation or activation | 310,000 compounds, 0.92% hits | HEK293 M3R/inducible RGS4, carbachol calcium flux Fluo4; stronger effect = lower value | B-score at 10 µM;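 active = B-score of the integrated calcium signal more than 4 SD below the library mean, with starting fluorescence not abnormally high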;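 note: negative B-score means reduced calcium response which marks RGS4 activation or potentiation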
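Reagent: ECmax carbachol challenge; Test system: M3R-expressing HEK293 line, RGS4 induced by doxycycline; Schedule: overnight RGS4 induction, 30 min dye load 37 °C, 20 min compound RT; Detection: calcium dye Fluo4 fluorescence; Read-out: Agonist-evoked peak-minus-minimum fluorescence over baseline, integrated ratio, B score.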
MrgX1 ag: activates human MrgX1 receptor signaling; AID 588627; MrgX1-HEK293 cells, Fluo-4 calcium fluorescence, agonist mode; stronger effect = higher value; Q96LB2; 310,000 compounds, 0.44% hits; B-score at 10 µM;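 active = calcium response B-score plate-corrected fluorescence ratio at least 3 library SD, with starting fluorescence B-score inside 5 SD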
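Material – MrgX1-expressing HEK293 cells · Input – 15,000 cells seeded per well · Dosing – compound as first of three additions · Times – overnight seeding, then 1 h dark dye loading · Measured by – kinetic Fluo-4 NW fluorescence of intracellular calcium · Read-out – B-scored fluorescence response ratio · Benchmarks – positive and negative control wells on each plate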
RGS4 block: human RGS4 inhibition; HEK293 M3R/RGS4 inducible, Fluo-4 calcium flux; stronger effect = higher value; triggered by carbachol at its EC20; B-score at 10 µM; 310,000 compounds, 0.45% hits; P49798;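 active = B-score, a plate-corrected calcium signal, over three deviations above library mean, with baseline fluorescence within five deviations of library mean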;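 note: RGS4 expression induced by doxycycline in cells with stable M3 receptor; B-score is computed from the integrated fluorescence ratio over baseline after carbachol; higher B-score means a larger calcium signal and so more RGS4 inhibition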
Target sequence (P49798 whole entry, looked up): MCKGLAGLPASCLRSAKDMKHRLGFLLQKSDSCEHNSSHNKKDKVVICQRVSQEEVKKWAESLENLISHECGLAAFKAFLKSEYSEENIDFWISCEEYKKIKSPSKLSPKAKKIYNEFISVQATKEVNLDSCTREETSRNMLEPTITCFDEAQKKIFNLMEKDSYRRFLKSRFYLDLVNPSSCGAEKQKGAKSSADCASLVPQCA
MrgX1 antag: blocks BAM8-22 activation of human MrgX1 receptor. Q96LB2. MRGX1-HEK293 calcium flux, Fluo-4, BAM8-22 antagonism; stronger effect = lower value. B-score at 10 µM. 310,000 compounds, 1.3% hits. AID 588676;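 active = calcium-response B-score plate-corrected more than 3 library SD below zero, starting fluorescence within 5 deviations, no agonist response on first addition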;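 note: peak minus trough fluorescence over baseline after final BAM8-22 challenge near maximal dose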
MrgX1 ant reconf: reconfirmed antagonist of human MrgX1 receptor signaling | shares compounds with MrgX1 antag | MrgX1-HEK293, BAM8-22 calcium flux, Fluo-4; stronger effect = lower value | remaining BAM8-22 calcium response % of control (stronger effect = lower value), % at 10 µM | 2,300 compounds, 19% hits | AID 602420;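 active = remaining agonist calcium response no higher than 100% minus 3 SD of agonist-only control wells, with starting fluorescence near control levels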;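 note: agonist BAM8-22 given at a near maximal EC90 to ECmax level; peak minus minimum fluorescence divided by baseline after agonist addition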
HEK293 Ca flux: counter-screen for MrgX1 antagonists: effect in parental HEK293 cells; shares compounds with MrgX1 antag; AID 624111; 4,000 compounds, 2% hits; Fluo-4 calcium fluorescence, FDSS; fluorescence ratio F(max-min)/F0 at 10 µM;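 active = duplicate-averaged calcium fluorescence ratio at least three times the standard deviation of buffer wells, a nonspecific response in parental cells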
HEK293 Ca counter: counter-screen for MrgX1 allosteric activators: effect in parental HEK293 cells; 4,000 compounds, 0.4% hits; parental HEK293 calcium flux, Fluo-4 fluorescence ratio; stronger effect = higher value; shares compounds with MrgX1 antag; fluorescence ratio F(max-min)/F0 at 10 µM;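 active = calcium fluorescence ratio, averaged over duplicates, at least 3 SD of the buffer-well ratio, meaning a nonspecific response in receptor-free cells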;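 note: untransfected parental HEK293 lacking MrgX1 used as counterscreen for MrgX1 allosteric activators; fluorescence change taken during the second addition on a kinetic imager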
HEK293 Ca cntr2: counter-screen for MrgX1 activators: effect in parental HEK293 cells; shares compounds with MrgX1 antag; Fluo-4 calcium fluorescence (FDSS); stronger effect = higher value; fluorescence ratio F(max-min)/F0 at 10 µM; 4,000 compounds, 8.7% hits;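 active = calcium fluorescence ratio at least three times the spread of buffer wells, meaning a non-specific response in parental cells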
* hit, by the source's call; i = inactive; x = no result shown. Hits are enriched below; roughly 3.5% of the tested compounds scored in any of these assays.

SMILES | MrgX1 allo act | RGS4 act | MrgX1 ag | RGS4 block | MrgX1 antag | MrgX1 ant reconf | HEK293 Ca flux | HEK293 Ca counter | HEK293 Ca cntr2
COc1ccc(-c2nnn(CC(=O)c3ccccc3)n2)cc1OC | i | i | i | i | -4.74* | i | i | i | i
N#C/C(=N\Nc1ccccc1[N+](=O)[O-])C(=N)N1CCCCC1 | i | i | i | i | i | x | x | x | x
O=C1c2ccccc2OC2(C=Cc3ccccc3O2)N1Cc1ccccc1 (configuration not stated) | i | i | i | i | -4.97* | i | i | i | i
O=[N+]([O-])c1cc(C(F)(F)F)ccc1NCCNC(=S)Nc1ccc(Cl)cc1 | i | -7.12* | i | i | -10.8* | 71.8%* | i | i | i
CCC(Sc1nc2ncccc2[nH]1)C(=O)NCCc1ccccc1 (configuration not stated) | i | i | i | i | -8.71* | i | i | i | i
CCN(CC(=O)NC(C)C)C(=O)C(CCSC)NC(=O)c1ccccc1OC (configuration not stated) | i | i | i | i | i | x | x | x | x
COC(=O)c1ccc(OC(=O)CCc2cc(OC)c(OC)c(OC)c2)cc1 | i | i | i | i | i | x | x | x | x
Cc1cc(C(=O)COc2ccccc2[N+](=O)[O-])c(C)n1C1CC1 | i | i | i | i | i | x | x | x | x
C=CCOc1ccc(C2C(C(=O)c3ccco3)=C(O)C(=O)N2c2nnc(C)s2)cc1 (configuration not stated) | i | i | i | i | -5.03* | i | i | i | i
CCOc1ccc(N(CC(=O)N2CCOCC2)S(=O)(=O)c2ccc(SC)cc2)cc1 | i | i | i | i | i | x | x | x | x
O=C(COC(=O)c1cccnc1Nc1ccccc1F)NCCN1C(=O)CSC1=O | i | i | i | i | -12.3* | i | i | i | i
COc1ccc(C(=O)N/N=C/c2c(CO)cnc(C)c2O)cc1 | i | i | i | i | i | x | x | x | x
COc1ccccc1CNC(=O)COC(=O)C1CCN(c2ccc(C(F)(F)F)cn2)CC1 | i | i | i | i | -7.65* | i | i | i | i
CC(C)CC(c1nnnn1CC1CCCO1)N1CCN(Cc2ccc3c(c2)OCO3)CC1 (configuration not stated) | i | i | i | i | -4.99* | i | i | i | i
COC(=O)C(C)Sc1nc2c(cnn2-c2ccc(F)cc2)c(=O)[nH]1 (configuration not stated) | i | i | i | i | i | x | x | x | x
O=C(NS(=O)(=O)c1ccc(Cl)cc1)c1ccccc1 | i | i | i | i | -4.9* | i | i | i | i
CCCCC(=O)NC1=C(C(=O)OC)SCC1 | i | i | i | i | -4.85* | i | i | i | i
COc1ccc(C2CC2/C(C)=N/OC(=O)C2CC2)cc1 (configuration not stated) | i | i | i | i | i | x | x | x | x
COc1ccc(C)c2sc(=NC(=O)c3cccc(N4C(=O)CCC4=O)c3)n(C)c12 | i | i | i | i | i | x | x | x | x
Cc1cccc(Nc2cc(C)c3c(O)cccc3n2)c1C | i | i | i | i | i | x | x | x | x
CCOC(=O)c1nnc(-c2ccccc2)nc1N1CCSCC1 | i | i | i | i | -5.58* | i | i | i | i
Cc1ccc(NC(=S)NCc2ccco2)c(C)c1 | i | i | i | i | i | x | x | x | x
CC1(C)C(C=C(Cl)Cl)C1C(=O)N1CCN(c2ccccc2)CC1 (configuration not stated) | i | i | i | i | -6.59* | i | i | i | i
Cc1onc(-c2c(Cl)cccc2Cl)c1C(=O)N1C=CC(C(F)(F)F)=NCC1 | i | i | i | i | -9.19* | i | i | i | i
Cc1cc(C)c(C(=O)COC(=O)C2CCN(c3ccc(C(F)(F)F)cn3)CC2)cc1C | i | i | i | i | i | x | x | x | x
SMILES | MrgX1 allo act | RGS4 act | MrgX1 ag | RGS4 block | MrgX1 antag | MrgX1 ant reconf | HEK293 Ca flux | HEK293 Ca counter | HEK293 Ca cntr2
COc1ccc(CC(=O)NC(C)c2ccc(S(N)(=O)=O)cc2)cc1S(=O)(=O)N1CCOCC1 (configuration not stated) | i | i | i | i | -9.27* | i | i | i | i
COc1ccc(CN2CCCC(C(=O)c3ccc(SC)cc3)C2)cc1Cn1cccn1 (configuration not stated) | i | i | i | i | i | x | x | x | x
CC1CC(C)CN(CCCNC(=O)CCC(=O)N2CC(C)Oc3ccccc32)C1 (configuration not stated) | i | i | i | i | i | x | x | x | x
O=C(CSC(=S)N1CCOCC1)Nc1ccc(S(=O)(=O)Nc2ncccn2)cc1 | i | i | i | i | i | x | x | x | x
COC(=O)c1ccc(C(=O)N(C)C2CCCN(Cc3ccccc3F)C2)cc1 (configuration not stated) | i | i | i | i | i | x | x | x | x
Cc1cc(C(=O)CN2C(=O)NC(C)(c3cccc(Br)c3)C2=O)c(C)n1Cc1ccco1 (configuration not stated) | i | i | i | i | i | x | x | x | x
COc1ccc(-c2[nH]ncc2CN2CCN(c3ccc(F)cc3)CC2)cc1 | i | i | i | i | i | x | x | x | x
CC(C)c1nnc(NC(=O)c2nc(S(=O)(=O)Cc3ccccc3)ncc2Cl)s1 | i | i | i | i | -5.27* | 81.2%* | i | i | i
O=C(Nc1nsc(-c2ccccc2)n1)c1cccs1 | i | i | i | i | -10.2* | i | i | i | i
O=C(Cc1ccc(F)cc1)Nc1nnc(SCC(=O)N2CCCCC2)s1 | i | i | i | i | i | x | x | x | x
CCOC(=O)COc1cc([N+](=O)[O-])cc2cccnc12 | i | i | i | i | i | x | x | x | x
Cc1ccccc1OCC(=O)NS(=O)(=O)c1ccc(Cl)cc1 | i | i | i | i | -9.16* | 83.2%* | i | i | i
Cc1oc(-c2cccs2)nc1CN1CCN(CC(C)C)C(CCO)C1 (configuration not stated) | i | i | i | i | -4.53* | i | i | i | i
O=C(COC(=O)CC1Sc2ccccc2NC1=O)NCc1ccccc1 (configuration not stated) | i | i | i | i | -11.4* | i | i | i | i

Assay outcomes from PubChem.
